Screening results from PubChem BioAssay.
Hits are enriched below; roughly 5.1% of the tested compounds scored in any of these assays.
STAT3 activator: STAT3 signaling activation; U3A cells, IL-6 STAT3-luciferase reporter, luminescence; 100% = signal with IL-6 EC80 alone; activation (% of control), % at 5.6 µM; 190,000 compounds, 0.91% hits;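 active = activation above the screen-wide mean of compound activation plus 3 SD, cut at about 130% in these data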;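 note: 0% = background luminescence of wells with medium and substrate only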
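Test system: human U3A cells carrying STAT3-luciferase construct; control set: IL-6-only wells as 100% reference; timing: compound pre-incubation 1 h before IL-6, then 6 h stimulation at 37 °C; also added: IL-6 stimulus at 33 ng/mL final; evaluation: % activation versus median of IL-6-stimulated wells; detection: reporter luminescence signal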
NF-kB neuron act: compounds increasing NF-kB expression in human neuronal cells; NF-kB reporter expression; stronger effect = higher value; 190,000 compounds, 1.6% hits; fold change at 12.5 µM; in the data active = fold change above about 3.3
APP 5'UTR act: activates APP 5'UTR luciferase reporter; SH-SY5Y APP 5'UTR luciferase reporter, luminescence; zero percent = DMSO vehicle wells; activation, % at 2 µM; 190,000 compounds, 1% hits;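 active = activation above a set limit, based on mean plus 3 SD of controls, cut at about 140% in these data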
STAT1 inh: reduces IFN-gamma driven STAT1 reporter signal; AID 920; 200,000 compounds, 0.35% hits; NIH 3T3 STAT1-luciferase reporter, luminescence; inhibition, % at 5.5 µM;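 active = inhibition above a set limit, the mean inhibition across all tested compounds plus 3 SD, cut at about 34% in these data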;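 note: 0% = IFN-gamma with DMSO and 100% = IFN-gamma with 300 µM nifuroxazide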
STAT3 blocker: reduces IL-6 driven STAT3 reporter signal | AID 862 | 190,000 compounds, 0.89% hits | inhibition, % at 5.5 µM | U3A cells, IL-6 STAT3-luciferase reporter, luminescence; host cell line lacks STAT1;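 active = inhibition above the mean inhibition across all screened compounds plus 3 SD, cut at about 44% in these data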;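 note: 0% = DMSO only wells and 100% = 100 µM nifuroxazide control wells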
STAT1 act: increases IFN-gamma driven STAT1 reporter signal; NIH 3T3 STAT1-luciferase reporter, luminescence; 100% = IFN-gamma alone, no compound; activation (% of control), % at 5.5 µM; 200,000 compounds, 2.6% hits; AID 932;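 active = activation above the screen-wide mean activation plus 3 SD, cut at about 130% in these data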;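 note: raw ratio to IFN-gamma control signal so 100% means no change and 0% no light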
* marks the source's active call; other numbers are inactive results; x = not tested or not shown.

SMILES | STAT3 activator | NF-kB neuron act | APP 5'UTR act | STAT1 inh | STAT3 blocker | STAT1 act
CCSc1nnc(NC(=O)c2ccc3c(c2)OCO3)s1 | 87 | 3.4* | 53 | -20 | 19 | 118
COc1cc(NC(=O)CC(C)C)ccc1NC(=O)c1ccco1 | 90 | x | 97 | -45 | 16 | 141*
NC(=O)c1cccnc1Nc1ccccc1F | 104 | 1.4 | -7 | 3 | -2 | 97
CC(C(=O)O)c1ccc(N2Cc3ccccc3C2=O)cc1 (stereo not given) | 76 | 6.2* | 74 | -49 | 30 | 145*
O=C(NN=C1CCCC1)C1COc2ccccc2O1 (stereo not given) | 103 | 1.1 | -12 | -6 | -2 | 106
CCCCOC(=O)Nc1nnc(C(C)C)s1 | 103 | 2.5 | 47 | -33 | -1 | 130*
Clc1cccc(CSc2ccc(-c3ccco3)nn2)c1 | 88 | 1.2 | 22 | -10 | 19 | 110
O=C(Nc1cccc(C(F)(F)F)c1)n1cc(-c2ccccn2)c(N2CCOCC2)n1 | 112 | 1 | -2 | -2 | -6 | 101
CC(C)c1ccc(NC(=O)COc2ccc(F)cc2C(=O)c2cnn(-c3ccccc3)c2)cc1 | 147* | 1.4 | 96 | -42 | -60 | 140*
CNc1nc(-c2ccc([N+](=O)[O-])cc2)cs1 | 84 | 2.1 | 34 | -40 | 23 | 137*
O=C(COC(=O)c1n[nH]c2ccccc12)Nc1ccccc1 | 97 | 1.1 | 43 | -36 | 6 | 133*
COCCNC(=O)C(c1cccs1)N(C(=O)Cn1nnc2ccccc21)c1ccccc1 (stereo not given) | 103 | 0.95 | 23 | -6 | 2 | 105
O=C(O)CCC(=O)NNC(=O)c1cccs1 | 96 | 1.1 | 22 | -8 | 12 | 105
CC(C)(C)C1CCc2c(C(=O)NNC(=O)CCCC(=O)O)csc2C1 (stereo not given) | 106 | 0.91 | 10 | -1 | -6 | 100
Cc1cc2ncc(-c3cccc(Cl)c3)cn2n1 | 122 | 1.9 | 49 | -32 | -24 | 129*
CCOC(=O)c1c(C)[nH]c(C(=O)CSc2nccc(C)n2)c1C | 89 | 2.2 | 80 | -36 | 13 | 132*
COc1cc(C(=O)Oc2ccccc2/C=N/NC(=O)c2ccc(Cl)cc2)cc(OC)c1OC | 106 | 1.7 | -40 | -35 | -10 | 131*
CC(C)c1cc(C(=O)NCCc2ccccc2)no1 | 105 | 2.2 | 75 | -37 | 7 | 133*
Cc1cccc(N(C(=O)CNC(=O)c2cccs2)C(C(=O)NC2CCCC2)c2cccnc2)c1 (stereo not given) | 98 | 0.99 | -2 | -4 | 9 | 104
Cn1c(C(=O)NCC2CCCO2)cc2oc3ccccc3c21 (stereo not given) | 87 | 2.3 | 117 | -49 | 20 | 144*
Cc1ccc(NC(=O)c2cc(-c3cccs3)on2)cc1C | 100 | 2.2 | 5 | -52 | 9 | 146*
O=C1C=C(Nc2ccccc2)C(=O)c2ccccc21 | 100 | 8.2* | 140* | -37 | 1 | 132*
Cc1ccc2c(c1)SC1=NC(c3ccccc3)(C(F)(F)F)NC(=O)N12 (stereo not given) | 91 | 1.1 | 8 | -9 | 14 | 108
CC1CCN(c2oc(-c3ccccc3Cl)nc2C#N)CC1 | 114 | 3.7* | 80 | -24 | -12 | 121
Cn1ncc([N+](=O)[O-])c1C(=O)Nc1ccc(-c2nc3ccccc3o2)cc1 | 83 | 1.6 | 68 | -30 | 27 | 128
SMILES | STAT3 activator | NF-kB neuron act | APP 5'UTR act | STAT1 inh | STAT3 blocker | STAT1 act
c1ccc(-c2cc(N3CCCCCC3)n[nH]2)cc1 | 99 | 1.4 | 28 | -33 | 1 | 130*
O=C(CN1CCN(S(=O)(=O)c2ccccc2)CC1)Nc1ccc2c(c1)CCC2 | 103 | 0.82 | 9 | -5 | -3 | 104
Cc1ccc(C=Nc2ccccc2C(N)=O)o1 | 97 | 1 | 76 | -39 | 3 | 135*
O=C(NCC1CCCO1)c1cc([N+](=O)[O-])ccc1Cl (stereo not given) | 111 | 1.1 | 8 | -6 | -11 | 105
Cc1ccc(/C=N/c2sc3c(c2C#N)CCCCC3)o1 | 92 | 0.95 | 19 | -43 | 14 | 139*
Cc1ccc(-n2c(SCC(=O)N3CCCc4ccccc43)nnc2-c2cccnc2)c(C)c1 | 85 | 0.72 | -25 | 0 | 20 | 100
C/C(=N\NC(=O)c1csc(C)c1C)c1ccco1 | 79 | 3.7* | 78 | -19 | 26 | 117
Nn1cnnc1SCC(=O)Nc1ccc2c(c1)OCO2 | 102 | 0.87 | 16 | 0 | 6 | 100
Nc1nc(CN2CCN(c3ccccn3)CC2)nc(Nc2ccc(Cl)cc2)n1 | 73 | 0.61 | 7 | -2 | 34 | 102
O=C(Nc1ccc(N2CCCC2)cc1)C(c1ccccc1)c1ccccc1 | 101 | 1.4 | 0 | 3 | 7 | 97
Cc1cc(OCC(=O)N(C)C2CCCCC2)ccc1Cl | 83 | x | 142* | -26 | 24 | 122
C=CCn1c(C)cc(C(=O)CSc2n[nH]c(N)n2)c1C | 105 | 1.4 | 21 | -6 | -1 | 105
O=C(NCc1cccnc1)C(=O)Nc1nccs1 | 95 | 1.1 | 2 | -4 | 6 | 104
Nc1nc(CSc2ncccn2)nc(Nc2ccccc2)n1 | 116 | 2.9 | 46 | -37 | -18 | 134*
Cc1sc2ncnc(Sc3nnnn3-c3ccccc3)c2c1C | 94 | 3.9* | -5 | 6 | 9 | 95
Cc1ccc(C(=O)OCC(=O)c2cc(C)n(CC3CCCO3)c2C)cc1 (stereo not given) | 105 | 1.1 | 101 | -48 | -1 | 140*
CN(C)S(=O)(=O)N1CCN(c2ccc([N+](=O)[O-])c(N3CCOCC3)c2)CC1 | 136* | 1.2 | 6 | -2 | -44 | 100
CCCCCCCC(O)CC(CC1CCCCC1)C(=O)NN (stereo not given) | 101 | 1.4 | x | -5 | -1 | 105
COc1ccc(OC)c2c1sc(=NC(=O)C(C)(C)C)n2C | 93 | 1.3 | -7 | -4 | 14 | 104
CCN(CC)S(=O)(=O)c1cccc(NC(=O)c2cc3ccccc3o2)c1 | 94 | 0.88 | 23 | -3 | 11 | 102
CCCCOC(=O)Nc1ccc(S(=O)(=O)Nn2cnnc2)cc1 | 101 | 1.7 | 34 | 4 | 5 | 95
CCN(C(=O)COC(=O)c1cncc(Br)c1)C1CCS(=O)(=O)C1 (stereo not given) | 106 | 1 | -11 | -1 | -3 | 100
CCC(c1nnc(SCC(=O)NCCc2ccc(Cl)cc2Cl)o1)N(C)C (stereo not given) | 109 | 1.2 | 1 | 0 | -9 | 100
Oc1ccc(-c2nc3ccc4ccccc4c3c3c2CCC3)cc1O | 97 | 2 | -1 | -12 | 2 | 111
C/C(=N\Nc1ncc(Cl)cc1Cl)c1ccc(N2CCOCC2)cc1 | 95 | 1.5 | 63 | -14 | 9 | 111
C[C@H](NC(N)=O)C(=O)Nc1ccc(OCc2ccccc2)cc1 | 108 | 2.2 | 52 | -35 | -7 | 132*
